≈ marks a conversion by molar mass, not a printed value.
What was measured:
Assay type in all cases: functional
Prevotella baroniae [1] = assay: Antimicrobial activity against Prevotella baroniae LBN 427 expressing nim gene assessed as inhibition of growth at 48 hrs by agar dilution method; details: Segatella baroniae, LBN 427, 48 h
In short: (§1)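 Metronidazole MIC by agar dilution (CLSI M11-A7) on brucella agar with 5% sheep blood, hemin and vitamin K1. Plates were read after 48 h at 35°C under anaerobic conditions. Susceptible was MIC ≤ 4 μg/ml and resistant MIC ≥ 8 μg/ml (EUCAST). B. fragilis ATCC 25285T and B. thetaiotaomicron ATCC 29741 were run as controls. Duplicate assays.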

Prevotella bivia [2] = assay: Antimicrobial activity against Prevotella bivia LBN 333 deficient in nim gene assessed as inhibition of growth at 48 hrs by agar dilution method; details: LBN 333, 48 h; in short: as §1
Prevotella baroniae [3] = assay: Antimicrobial activity against Prevotella baroniae LBN 430 expressing nim gene assessed as inhibition of growth at 48 hrs by agar dilution method; details: Segatella baroniae, LBN 430, 48 h; in short: as §1
Prevotella bivia [4] = assay: Antimicrobial activity against Prevotella bivia LBN 478 deficient in nim gene assessed as inhibition of growth at 48 hrs by agar dilution method; details: LBN 478, 48 h; in short: as §1
Bacteroides fragilis [5] = assay: Antimicrobial activity against Bacteroides fragilis ATCC 25285T deficient in nimI gene assessed as inhibition of growth after several passages on plates containing increasing concentration of compound by agar dilution method
In short: (§2)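 Induction of metronidazole resistance: bacterial suspensions inoculated onto brucella blood agar (5% sheep blood, hemin, vitamin K1) containing metronidazole at increasing concentrations, grown anaerobically at 37°C. Colonies growing at the highest concentration were retested for MIC by CLSI agar dilution on the same agar. Duplicate experiments.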

Prevotella bivia [6] = assay: Antimicrobial activity against Prevotella bivia LBP 78 deficient in nim gene assessed as inhibition of growth at 48 hrs by agar dilution method; details: LBP 78, 48 h; in short: as §1
Prevotella bivia [7] = assay: Antimicrobial activity against slow growing colonies of Prevotella bivia LBN 331 deficient in nim gene assessed as inhibition of growth at 48 hrs by agar dilution method; details: LBN 331, 48 h
In short: (§3)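 Slowly growing colonies inside the Etest inhibition zone, seen after prolonged incubation (an additional 72 h after the 48 h reading), were subcultured without antibiotic. They were then retested for metronidazole MIC by agar dilution on supplemented brucella blood agar under anaerobic conditions.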

Prevotella nanceiensis [8] = assay: Antimicrobial activity against Prevotella nanceiensis LBN 410 deficient in nimI gene assessed as inhibition of growth after several passages on plates containing increasing concentration of compound by agar dilution method; details: Hoylesella nanceiensis; in short: as §2
Prevotella baroniae [9] = assay: Antimicrobial activity against Prevotella baroniae LBN 432 expressing nim gene assessed as inhibition of growth at 48 hrs by agar dilution method; details: Segatella baroniae, LBN 432, 48 h; in short: as §1
Prevotella bivia [10] = assay: Antimicrobial activity against slow growing colonies of Prevotella bivia LBN 339 deficient in nim gene assessed as inhibition of growth at 48 hrs by agar dilution method; details: LBN 339, 48 h; in short: as §3
Prevotella bivia [11] = assay: Antimicrobial activity against Prevotella bivia LBP 51 deficient in nim gene assessed as inhibition of growth at 48 hrs by agar dilution method; details: LBP 51, 48 h; in short: as §1
Prevotella nanceiensis [12] = assay: Antimicrobial activity against slow growing colonies of Prevotella nanceiensis LBP 66 deficient in nim gene assessed as inhibition of growth at 48 hrs by agar dilution method; details: Hoylesella nanceiensis, LBP 66, 48 h
In short: (§4)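 Metronidazole MIC by agar dilution per CLSI M11-A7 on brucella agar with 5% sheep blood, hemin and vitamin K1. Plates incubated anaerobically at 35°C and read at 48 h, with a second reading after a further 72 h. B. fragilis ATCC 25285T and B. thetaiotaomicron ATCC 29741 served as controls. Done in duplicate; EUCAST breakpoints applied (S ≤4, R ≥8 μg/ml).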

Prevotella baroniae [13] = assay: Antimicrobial activity against Prevotella baroniae DSM 16972T expressing nim gene assessed as inhibition of growth at 48 hrs by agar dilution method; details: Segatella baroniae; in short: as §1
Prevotella baroniae [14] = assay: Antimicrobial activity against Prevotella baroniae DSM 16972T expressing nimI gene assessed as inhibition of growth after three consecutive subcultures on compound free medium by agar dilution method; details: Segatella baroniae
In short: (§5)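 Stability of induced resistance: metronidazole-selected isolates were subcultured three consecutive times on drug-free brucella blood agar (5% sheep blood, hemin, vitamin K1) under anaerobic conditions, then MIC was redetermined by CLSI agar dilution. Resistance was called stable if the MIC held within ±1 dilution. Duplicate experiments.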

Prevotella bivia [15] = assay: Antimicrobial activity against Prevotella bivia LBN 332 deficient in nimI gene assessed as inhibition of growth after three consecutive subcultures on compound free medium by agar dilution method; in short: as §5
Prevotella buccae = assay: Antimicrobial activity against Prevotella buccae LBN 465 deficient in nimI gene assessed as inhibition of growth at 48 hrs by agar dilution method; details: Segatella buccae, LBN 465, 48 h
In short: (§6)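 Agar dilution MIC on brucella agar with 5% sheep blood, hemin and vitamin K1, following CLSI M11-A7. Plates read after 48 h at 35°C under anaerobic conditions, with B. fragilis ATCC 25285T and B. thetaiotaomicron ATCC 29741 as controls. Assays in duplicate. Isolates kept at −80°C in brucella broth with 15% glycerol. Interpretation used EUCAST breakpoints (S ≤4, R ≥8 μg/ml).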

Prevotella bivia [16] = assay: Antimicrobial activity against Prevotella bivia LBN 334 deficient in nim gene assessed as inhibition of growth at 48 hrs by agar dilution method; details: LBN 334, 48 h; in short: as §1
Bacteroides fragilis [17] = assay: Antimicrobial activity against Bacteroides fragilis ATCC 25285T deficient in nimI gene assessed as inhibition of growth after three consecutive subcultures on compound free medium by agar dilution method
In short: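 Resistance induction: bacterial suspensions were plated on supplemented brucella blood agar with rising metronidazole concentrations. Colonies from the highest concentration were tested by agar dilution. MIC was then redetermined after three consecutive subcultures on drug-free agar. Resistance counted as stable if the MIC held within ±1 dilution. Anaerobic growth at 37°C. Duplicate experiments.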

Prevotella bivia [18] = assay: Antimicrobial activity against Prevotella bivia LBN 346 deficient in nim gene assessed as inhibition of growth at 48 hrs by agar dilution method; details: LBN 346, 48 h; in short: as §6
Prevotella bivia [19] = assay: Antimicrobial activity against Prevotella bivia LBP 65 deficient in nim gene assessed as inhibition of growth at 48 hrs by agar dilution method; details: LBP 65, 48 h; in short: as §1
Prevotella bivia [20] = assay: Antimicrobial activity against slow growing colonies of Prevotella bivia LBN 478 deficient in nim gene assessed as inhibition of growth at 48 hrs by agar dilution method; details: LBN 478, 48 h; in short: as §4
Prevotella baroniae [21] = assay: Antimicrobial activity against Prevotella baroniae LBN 430 expressing nimI gene assessed as inhibition of growth after three consecutive subcultures on compound free medium by agar dilution method; details: Segatella baroniae; in short: as §5
Prevotella bivia [22] = assay: Antimicrobial activity against Prevotella bivia LBN 464 deficient in nim gene assessed as inhibition of growth at 48 hrs by agar dilution method; details: LBN 464, 48 h; in short: as §1
Prevotella bivia [23] = assay: Antimicrobial activity against slow growing colonies of Prevotella bivia LBN 332 deficient in nim gene assessed as inhibition of growth at 48 hrs by agar dilution method; details: LBN 332, 48 h; in short: as §3
Prevotella nanceiensis [24] = assay: Antimicrobial activity against slow growing colonies of Prevotella nanceiensis LBN 297 deficient in nim gene assessed as inhibition of growth at 48 hrs by agar dilution method; details: Hoylesella nanceiensis, LBN 297, 48 h; in short: as §4
Prevotella bivia [25] = assay: Antimicrobial activity against Prevotella bivia LBN 331 deficient in nim gene assessed as inhibition of growth at 48 hrs by agar dilution method; details: LBN 331, 48 h; in short: as §1

For Cc1ncc([N+](=O)[O-])n1CCO [METRONIDAZOLE], the MIC (Prevotella baroniae [1]) was 4 µg/mL (≈ 23.4 µM), the MIC (Prevotella bivia [2]) was 2 µg/mL (≈ 11.7 µM) and the MIC (Prevotella baroniae [3]) was 4 µg/mL (≈ 23.4 µM). The MIC (Prevotella bivia [4]) was 4 µg/mL (≈ 23.4 µM), the MIC (Bacteroides fragilis [5]) was 256 µg/mL (≈ 1500 µM) and the MIC (Prevotella bivia [6]) was 4 µg/mL (≈ 23.4 µM). For the same compound, the MIC (Prevotella bivia [7]) was 16 µg/mL (≈ 93.5 µM), the MIC (Prevotella nanceiensis [8]) was 256 µg/mL (≈ 1500 µM) and the MIC (Prevotella baroniae [9]) was 2 µg/mL (≈ 11.7 µM). The MIC (Prevotella bivia [10]) was 16 µg/mL (≈ 93.5 µM), the MIC (Prevotella bivia [11]) was 2 µg/mL (≈ 11.7 µM) and the MIC (Prevotella nanceiensis [12]) was 8 µg/mL (≈ 46.7 µM). The MIC (Prevotella baroniae [13]) was 2 µg/mL (≈ 11.7 µM), the MIC (Prevotella baroniae [14]) was 16 µg/mL (≈ 93.5 µM) and the MIC (Prevotella bivia [15]) was > 256 µg/mL. The MIC (Prevotella buccae) was 0.5 µg/mL (≈ 2.92 µM), the MIC (Prevotella bivia [16]) was 2 µg/mL (≈ 11.7 µM) and the MIC (Bacteroides fragilis [17]) was 128 µg/mL (≈ 748 µM). The MIC (Prevotella bivia [18]) was 1 µg/mL (≈ 5.84 µM), the MIC (Prevotella bivia [19]) was 4 µg/mL (≈ 23.4 µM) and the MIC (Prevotella bivia [20]) was 8 µg/mL (≈ 46.7 µM). For the same compound, the MIC (Prevotella baroniae [21]) was 128 µg/mL (≈ 748 µM), the MIC (Prevotella bivia [22]) was 8 µg/mL (≈ 46.7 µM) and the MIC (Prevotella bivia [23]) was 32 µg/mL (≈ 187 µM). For the same compound, the MIC (Prevotella nanceiensis [24]) was 16 µg/mL (≈ 93.5 µM) and the MIC (Prevotella bivia [25]) was 2 µg/mL (≈ 11.7 µM).
